Experiment [1] deals with T1, Type-1 angiotensin II receptor (Homo sapiens) (UniProt P30556).
T1 sequence (whole entry): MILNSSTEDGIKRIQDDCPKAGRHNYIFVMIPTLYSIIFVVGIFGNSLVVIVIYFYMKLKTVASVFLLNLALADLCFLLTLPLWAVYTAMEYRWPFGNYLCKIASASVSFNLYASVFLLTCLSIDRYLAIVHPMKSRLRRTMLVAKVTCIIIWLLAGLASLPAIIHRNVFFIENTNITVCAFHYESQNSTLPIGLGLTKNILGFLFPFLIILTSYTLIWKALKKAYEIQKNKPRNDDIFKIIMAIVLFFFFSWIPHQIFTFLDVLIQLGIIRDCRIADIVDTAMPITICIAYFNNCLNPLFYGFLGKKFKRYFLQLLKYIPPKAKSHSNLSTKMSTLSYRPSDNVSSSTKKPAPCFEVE
The experiment in a line: Displacement of [125I]-Sar(1)Ile(8)-Ang 2 from human AT1 receptor in CHO cells. It is filed as cell-based. An outline of the steps:
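Membranes from CHO cells stably expressing human AT1 receptor, in 50 mM Tris-HCl pH 7.4 with 100 mM NaCl, 6 mM MgCl2 and 0.1% BSA. ~50 µg protein incubated 1 h at room temperature with 0.15 nM 125I-Sar1Ile8-Ang II, with or without competitor at 10 µM final. Bound ligand separated by centrifugation, counted as cpm. Control had DMSO and no competitor. Mean cpm ± SEM.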

For experiment [2], the system named is Rattus norvegicus. The experiment in a line: Reduction of the systolic blood pressure in normotensive Sprague-Dawley rat at 3 mg/kg, ip. It is filed as functional, organism-based. Further details: dose 3 mg/kg. The conditions noted are these: Artery. An outline of the steps: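 Normotensive male rats (230-250 g), n = 6 per group, given a single ip dose of 3 mg/kg in 0.1 mL DMSO, with a DMSO vehicle control. Systolic BP measured 2 h later by tail-cuff in conscious, cage-acclimatized rats in a 31-32 °C chamber. Mean % reduction versus control reported; ANOVA/LSD.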

Experiment [3] relates to Rattus norvegicus. The experiment in a line: Reduction of the systolic blood pressure in hypertensive Sprague-Dawley rat at 3 mg/kg, ip. The class given is functional, organism-based. On the set-up: dose 3 mg/kg. The conditions noted are these: Artery. An outline of the steps:
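Male rats (230-250 g) made hypertensive with DOCA 10 mg/kg sc daily plus 8% NaCl diet for 3-4 weeks. Single ip dose of 3 mg/kg in 0.1 mL DMSO, n = 6 per group. Systolic BP measured by tail-cuff in conscious rats 24 h before and 2 h after dosing. Normotensive and hypertensive DMSO controls included. Mean ± SE, ANOVA/LSD.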

Activity calls are given as the source filed them. The rule behind the calls is not given here.

In the case of `CSc1nc2ccccc2c(=O)n1Cc1ccc(-c2ccccc2-c2nn[nH]n2)cc1`, the result (in experiment [1]; in the experiment on Rattus norvegicus [2]; in the experiment on Rattus norvegicus [3]) was Active.

For the compound `O=c1[nH]c2ccccc2c(=O)n1Cc1ccc(-c2ccccc2-c2nn[nH]n2)cc1`, the outcome (in experiment [1]; in the experiment on Rattus norvegicus [2]; in the experiment on Rattus norvegicus [3]) was Active.

As for `CSc1nc2ccccc2c(=O)n1Cc1ccc(-c2ccccc2C(=O)O)cc1`, the outcome (in experiment [1]; in the experiment on Rattus norvegicus [2]; in the experiment with Rattus norvegicus [3]) was Active.

With `Oc1nc(SCc2ccc(-c3ccccc3-c3nn[nH]n3)cc2)nc2ccccc12`, the result in experiment [1] was inactive.

As to `CCCCc1nc(Cl)c(CO)n1Cc1ccc(-c2ccccc2-c2nnn[nH]2)cc1`, the outcome (in experiment [1]; in the experiment with Rattus norvegicus [2]; with Rattus norvegicus [3]) was Active.

For the origin of these results see ChEMBL document CHEMBL1138180, “Design and synthesis of new tetrazolyl- and carboxy-biphenylylmethyl-quinazolin-4-one derivatives as angiotensin II AT1 receptor antagonists” (J Med Chem, 2006).
